The results in this text go back to ChEMBL document CHEMBL4842389, “Discovery of Dolastatinol: A Synthetic Analog of Dolastatin 10 and Low Nanomolar Inhibitor of Tubulin Polymerization” (ACS Med Chem Lett, 2021).

Each structure is given as a SMILES string. pIC50: −log10 of the molar value. The source made the active and inactive calls. The calls are words filed in the database; no cut-off is given here. Square brackets hold non-standard residues; d marks the D form. Peptide text beside a SMILES is read from it. Dolaproine = CO[C@@H]([C@@H]1CCCN1)[C@@H](C)C(=O)O; Dil = CC[C@H](C)[C@H](NC)[C@@H](CC(=O)O)OC; NMeV = CN[C@H](C(=O)O)C(C)C

One assay addresses Tubulin (Homo sapiens) (UniProt P68371+Q9H4B7+P0DPH7+P68366+Q13509+Q71U36+P04350+Q3ZCM7+P07437+P68363+Q9BQE3+Q6PEY2+Q13885+Q9BVA1+Q9BUF5). Briefly: Inhibition of microtubule in human MDA-MB-231 cells assessed as reduction in microtubule network in interphase cells measured after 24 hrs by DAPI staining based immunofluorescence microscopic analysis. In kind it is cell-based. The conditions noted are these: dose 5-625 nM. In outline: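 MDA-MB-231 cells (10 000/well, 70–80% confluent) treated 24 h at 5, 25, 125 and 625 nM in DMEM. Fixed in 4% paraformaldehyde, permeabilized with 0.2% Triton X-100, blocked in 5% BSA, stained with anti-α-tubulin (DM1A, 1:800, 16 h) and Alexa Fluor 488 secondary, nuclei with DAPI. Imaged at 40×; interphase microtubule network quantified, unpaired two-tailed t test.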

The subject of assay [1] is MDA-MB-231. As to the kind of experiment: Cell cycle arrest in human MDA-MB-231 cells assessed as accumulation at G2/M phase at 125 nM after 24 hrs by RNaseA/propidium iodide staining based FACSCalibur flow cytometry (reference value: 26.37 %). The class given is functional.
Assay [2] concerns MDA-MB-231. Briefly: Cell cycle arrest in human MDA-MB-231 cells assessed as accumulation at S phase at 125 nM after 24 hrs by RNaseA/propidium iodide staining based FACSCalibur flow cytometry (reference value: 19.96 %). The class given is functional.
Assay [3] has as its system MDA-MB-231. Briefly: Cell cycle arrest in human MDA-MB-231 cells assessed as accumulation at G1 phase at 125 nM after 24 hrs by RNaseA/propidium iodide staining based FACSCalibur flow cytometry (reference value: 37.64 %). In kind it is functional.
The test system of assay [4] is MDA-MB-231. Briefly: Cell cycle arrest in human MDA-MB-231 cells assessed as accumulation at sub G1 phase at 125 nM after 24 hrs by RNaseA/propidium iodide staining based FACSCalibur flow cytometry (reference value: 3.27 %). The class given is functional.
The test system of assay [5] is MDA-MB-231. Briefly: Inhibition of cell migration in human MDA-MB-231 cells assessed as reduction of cell mobility at 5 nM measured at 24 hrs by well scratch method. In kind it is functional, cell-based. In outline: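 MDA-MB-231 cells (3 × 10^4/well) attached overnight, then exposed to 5 nM in serum-free DMEM for 48 h. Monolayer scratched, debris washed off, complete medium added without drug. Images taken at 10× at 0 h and after 24 h; percentage wound coverage quantified. Two-tailed unpaired t test.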

The subject of assay [6] is MDA-MB-231. Briefly: Cytotoxicity against human MDA-MB-231 cells assessed as reduction in cell viability incubated for 96 hrs by XTT assay. The class given is functional, cell-based. The gist of the method:
(§1)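 XTT viability assay on human breast cancer cells. Cells were seeded at 5000 cells/well, left to adhere overnight, then exposed to increasing compound concentrations for 96 h in complete medium with DMSO below 0.05% final. Wells were washed and refed, then given XTT reagent for 3 h, with absorbance read at 450 nm. Response was normalized to DMSO controls. Tetraplicates, three independent experiments. IC50 from a four-parameter variable-slope fit.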

The subject of another assay is BT-474. Briefly: Cytotoxicity against human BT-474 cells assessed as reduction in cell viability incubated for 96 hrs by XTT assay. The conditions noted are these: BT-474, 96 h. In kind it is functional, cell-based. In outline:
as §1

In a further assay the test system is SK-BR-3. Briefly: Cytotoxicity against human SKBR3 cells assessed as reduction in cell viability incubated for 96 hrs by XTT assay. In kind it is functional, cell-based. The conditions noted are these: SK-BR-3, 96 h. In outline:
as §1

In assay [7] the test system is MDA-MB-231. As to the kind of experiment: Induction of mitochondrial disintegration in human MDA-MB-231 cells at 625 nM measured after 24 hrs by Mitotracker green dye based fluorescence microscopy. In kind it is functional, cell-based. In outline: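 MDA-MB-231 cells (7000/well) grown overnight in DMEM with 10% FBS, then given 5, 25, 125 or 625 nM for 24 h. Live cells labelled 30 min with 75 nM MitoTracker Green FM in serum- and phenol red-free DMEM, counterstained with DAPI for 15 min, and imaged by fluorescence microscopy at 40× to view mitochondrial fission.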

Consider `CC[C@H](C)[C@@H]([C@@H](CC(=O)N1CCC[C@H]1[C@H](OC)[C@@H](C)C(=O)N[C@@H](Cc1ccccc1)C(=O)O)OC)N(C)C(=O)[C@@H](NC(=O)[C@@H](NC)C(C)C)C(C)C` (H-[NMeV]V[Dil][Dolaproine]F-OH), for which the inhibition entry on Tubulin (Homo sapiens) was “Dose-Dependent Effect”. The Activity with MDA-MB-231 [1] was 32.79%; in the assay with MDA-MB-231 [2], 16.11%; in the assay on MDA-MB-231 [3], 30.88%; with MDA-MB-231 [4], 9.66%. The inhibition entry with MDA-MB-231 [5] was “Active”. For the same molecule, in the assay with MDA-MB-231 [6], the IC50 result is reported as “Not Active”. In addition, the pIC50 in the assay with BT-474 was 8.06; in the assay on SK-BR-3, 8.28. In the assay with MDA-MB-231 [7], the outcome was inactive.
